# Data from PubChem BioAssay.
# Unmarked numbers belong to inactive results. Results filed as inconclusive are left out. The source made the active and inactive calls.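 How the source made its calls, unless noted: active means viability increase at or above a cutoff of the median across tested compounds plus 3 SD (cut at about 8.5% in these data, passing the limit was not always enough); inconclusive means some gains above the cutoff, reason not given; inactive means the rest.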
# Experiments:
# [1] = OD615 S. cerevisiae growth inhibition, permissive medium, pilot counter-assay, permissive growth control for S. cerevisiae lifespan shortening project (AID 705;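 active means growth inhibition above 25% in both replicates, a cutoff set 3 SD above the mean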); conditions: OD615, 24 h, at 10 µM, stronger effect = higher value
# Method in brief: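 System: Engineered DeaD yeast | Buffer or medium: SC raffinose/galactose permissive medium | Incubation: Cells pre-grown 4 h, then 24 h compound exposure, 30 °C humidified | Measured by: Absorbance (optical density) at 615 nm | Read-out: Reduction in yeast growth (OD615)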
# [2] = Restrictive medium S. cerevisiae growth inhibition, OD615, pilot screen of yeast lifespan reduction project, restrictive growth control (AID 706;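 active means growth inhibition above a set limit, 3 SD over mean compound inhibition, in both replicates, cut at about 43% in these data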;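 further: modified DeaD lifespan yeast strain shifted to restrictive glucose medium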); conditions: OD615, 48 h, at 10 µM, stronger effect = higher value
# Method in brief: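 Material: modified S. cerevisiae; Medium: glucose-based CSMM-D restrictive medium; Compound dosing: one concentration, 10 µM final, 0.25% DMSO; Incubation: 48 h compound exposure at 30 °C; Measured by: OD615.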
# [3] = viability gain of MRP-1-high H69AR cells under doxorubicin, pilot screen, MRP-1 activator project, CellTiter-Glo, duplicate (AID 807); conditions: H69AR viability with doxorubicin, CellTiter-Glo luminescence; at 10 µM; stronger effect = higher value;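 further: compound pretreatment 18-22 h then 72 h combined with doxorubicin; 0% = doxorubicin alone and 100% = vehicle without doxorubicin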
# [4] = growth suppression of beta-catenin knockout HCT116, pilot screen, human colon tumor cells (AID 823;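 active means cell viability at or below a set limit in both duplicate runs, the limit being the all-compound median minus 4 SD, cut at about 23% in these data, passing the limit was not always enough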;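 further: 0% = wells killed by 20 µM Hyamine and 100% = untreated DMSO cell wells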); conditions: CellTiter-Glo, 60 h, at 10 µM, stronger effect = lower value
# [5] = growth suppression of PTEN-deleted HCT116, pilot screen, cell-based, HCT116 clonal line, CellTiter-Glo (AID 824;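 active means viability at or below 27.92% in each of two runs, the all-compound median minus 4 SD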;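 further: 0% = 20 µM Hyamine control and 100% = vehicle cell control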); conditions: 60 h, at 10 µM, stronger effect = lower value
# [6] = inhibitors of the yeast RAM network, pilot screen, dse1pr::URA3 reporter, 5-FOA selection (AID 869;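 active means inhibition over a set limit, the all-compound mean plus 3 SD, in both replicate runs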;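 further: 0% = DMSO wells with no growth and 100% = 10 µM 1-NA-PP1 with full growth; RAM network block rescues cells from 5-FOA so hits raise OD615 growth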); conditions: S. cerevisiae dse1pr::URA3 5-FOA growth, OD615, 2 d; at 10 µM; stronger effect = higher value; strain carries analog-sensitive mutant Cbk1 kinase
# [7] = RAM signaling pathway blockade in yeast – S. cerevisiae, Pdr1DBD-CYC8 efflux-inhibited sensitized strain, primary screen (AID 1298;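 active means RAM network inhibition above 8.4% in each of two replicates, 3 SD over the compound average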;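 further: 0% = DMSO untreated cells without growth and 100% = 10 µM 1-NA-PP1 full growth; higher means more yeast growth rescued from 5-FOA killing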); conditions: S. cerevisiae cbk1-as DSE1-URA3 strain, 5-FOA growth OD615, 2 d; at 50 µM; stronger effect = higher value
Compound,growth inhibition [1] [%],growth inhibition [2] [%],viability increase [3] [%],viability [4] [%],viability [5] [%],inhibition [6] [%],RAM network inhibition [7]
CCOCN(C(=O)Cn1c(CO)nc2ccccc21)c1c(C)cccc1CC,-10.7,0.69,-3.12,89.4,94.4,2.68,7.56%
COc1ccc(N2CCN(c3nc4c(c(=O)[nH]c(=O)n4C)n3Cc3ccccc3Cl)CC2)cc1,4.9,-2.96,-2.71,84.6,75.3,2.07,-1.3%
COc1ccc(C)c(S(=O)(=O)Nc2ccc(OCC(=O)O)cc2)c1,2.53,-4.93,-1.41,99,102,0.345,-1.4%
CCOc1ccc(N2CCCCn3c2nc2c3c(=O)[nH]c(=O)n2C)cc1,-21.9,-16.5,-1.1,97.8,98,1.5,2.47%
CC1(C)CC(=O)N(CC(=O)O)c2ccccc2S1(=O)=O,-4.39,4.7,-0.77,99.8,96.3,1.42,4.48%
CCOC(=O)C1=C(C)NC(=O)CC1c1cc2c(cc1Br)OCO2 (configuration not stated),1.83,-5.8,-4.4,96.6,90.6,1.44,6.81%
CCOC(=O)C1=C(O)CSC1=Nc1ccc(Cl)cc1,-7.6,-10.1,-1.62,107,99.8,1.17,7.14%
CCCc1cc(C(=O)Nc2cccc(Cl)c2)no1,-7.36,-1.01,0.77,102,97.7,1.44,-1.31%
O=C(CCCCn1c(=O)[nH]c2ccccc2c1=O)N1CCN(c2ncccn2)CC1,-13.4,-20.2,-1.54,104,105,0.76,0.58%
CCOC(=O)N1CCN(C(=O)c2cc3c(-c4ccc(Cl)cc4)nn(C)c3s2)CC1,-5.13,4.77,-6.02,55.8,49.2,0.47,1.8%
Cc1ccc(-n2nnc3c(=O)n(CC(=O)N4CCOCC4)cnc32)cc1,-0.37,0.95,-1.94,101,94.2,1.23,3.05%
CCN(CC)c1ccc(NC(=O)CN2C(=O)CSc3ncccc32)c(C)c1,1.52,-5.94,0.51,45.2,66,1.34,6.12%
CCOC(=O)c1[nH]c(C)c(C(=O)NC(C)CC)c1C (configuration not stated),2.05,-0.41,1.35,103,99.7,1.21,0.93%
Cc1cc(C)c(S(=O)(=O)N2CCN(CCO)CC2)c(C)c1,4.04,10.5,0.8,108,97.4,1.64,2.45%
Cc1ccccc1NC(=O)c1ocnc1C,-1.01,-8.43,-1.48,101,92.3,0.18,4.25%
CN(C)c1ccc(C(=O)Nc2nc3c(s2)CCCC3)cc1,9.25,-3.03,-0.42,69.7,72.4,0.905,1.19%
CCOC(=O)c1ccc(NC2c3ccccc3C(=O)N2c2cccnc2)cc1 (configuration not stated),0.43,1.2,-3.72,65.5,67.6,0.67,2.21%
CC1=C(C(=O)OC(C)C)C(c2cccs2)n2ncnc2N1 (configuration not stated),-1.96,7.93,-1.21,101,96.2,0.955,2.09%

Compound,growth inhibition [1] [%],growth inhibition [2] [%],viability increase [3] [%],viability [4] [%],viability [5] [%],inhibition [6] [%],RAM network inhibition [7]
COC(=O)CSc1nc2ccccc2o1,-7.46,-18.7,-1.43,97.8,96.3,1.3,1.45%
O=C(O)CCCCCN1C(=O)C(=O)/C(=C(/O)c2ccccc2)C1c1ccccc1 (configuration not stated),-21.2,-18.6,0.21,100,103,3.47,2.1%
CCCCNc1nc2c(c(=O)n(C)c(=O)n2C)n1CCC,-8.32,-0.415,0.36,97.1,96,-0.375,1.74%
CC(=O)c1ccc(OCC(O)CN2CCCC(C)C2)cc1 (configuration not stated),5.32,-4.29,-0.81,99.3,96.7,1.98,5.23%
COc1ccc(NC(=O)C2CCN(S(=O)(=O)c3ccc(C)cc3)CC2)cc1OC,4.97,1.39,-3.08,97.1,101,2.25,4.75%
COc1ccc(N(C)S(=O)(=O)c2cccc(C(=O)NC3=NCCS3)c2)cc1,-4.93,-1.7,-1.55,91.6,89.8,1.13,2.28%
O=C(NC1CCCCC1)c1ccc(Br)o1,-5.84,-1.68,-1.9,102,102,0.915,3.82%
Cn1cccc1Cc1nnc(SCC(=O)Nc2ccc3c(c2)OCO3)n1-c1ccc(F)cc1,8.39,14.1,-1.95,90.4,91.3,1.56,8.29%
Cc1ccccc1-c1nnc(SCC(=O)Nc2ccc3c(c2)OCCO3)n1N,-1.12,10.1,-2.18,96.7,91.7,0.6,-0.27%
COC(=O)c1ccc(Cl)c(NC(=O)NC2CCCCC2)c1,-15.1,-5.54,-1.61,96.3,93,2.23,6.1%
COc1cc2[nH]c(=O)n(CCCCCC(=O)NCCCN3CCOCC3)c(=O)c2cc1OC,-9.12,-24.8,-1.27,97.8,89.6,0.585,-0.68%
CS(=O)(=O)c1ccc2nc(NC(=O)c3ccco3)sc2c1,-16,-4.42,-7.64,84.9,81.9,3.1,4.15%
CCOC(=O)c1cnc2c(C)cccc2c1NCc1ccco1,-10.5,-9.38,-4.61,82.5,79,1.28,-0.77%
O=S(=O)(NCc1cccnc1)c1ccc(Cl)c(Cl)c1,-0.945,-19.6,-0.3,98.9,93.8,0.75,4.18%
COc1ccc(-c2cn3c(C)c(C(=O)N4CCN(c5ccccc5F)CC4)sc3n2)cc1,2.91,-0.695,0.81,78.9,78,2.13,18.2% (active)
CCOCCOCN(C#N)c1nc(OC)nc(N(C)C)n1,-5.92,0.69,1.74,102,99.9,0.555,2.46%
CCOCCn1c(COc2ccccc2)nc2ccccc21,-6.72,1.93,-2.53,83.8,81.9,1.88,6.89%
COc1cccc(-n2c(Cc3cc(=O)[nH]c(=O)[nH]3)nnc2SCC(=O)NC2CCCC2)c1,-6.3,8.16,-0.03,101,101,2.87,-1.25%
